Only some compounds are listed: those with a hit (about 11% of all), similar ones and a draw of the others.
M1 antagonist – antagonists of rat M1 muscarinic receptor; 64,000 tested, 3.4% active; CHO-M1 cells, Fluo-4 calcium, ACh EC80 antagonist mode; hits give low values; B-score at 10 µM; Muscarinic acetylcholine receptor M1 (Rattus norvegicus), P08482;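 active means calcium fluorescence response, raw or row-and-column corrected B-score, differing from the plate sample mean either way at a set confidence level, mostly lower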
RORa activator – activators of orphan receptor RORA, primary screen, cell-based, luminescence. 65,000 tested, 1.5% active. activation, % at 10 µM. AID 560, 2006. CHO-K1 Gal4-RORA LBD luciferase reporter; percent increase over mock-subtracted basal signal. Nuclear receptor ROR-alpha (Homo sapiens), P35398;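 active means activation above the mean of all tested compounds plus 3 SD, cut at about 49% in these data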
SF1 activator – activators of human SF-1, primary screen, cell-based, CHO-K1, Gal4-SF-1 LBD, luciferase luminescence; Steroidogenic factor 1 (Homo sapiens), Q13285; CHO-K1 Gal4-SF-1 LBD luciferase reporter; % increase over DMSO SF-1-specific signal; activation, % at 10 µM; 65,000 tested, 1.9% active;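 active means activation above the mean activation of all tested compounds plus 3 SD, cut at about 50% in these data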
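Material: CHO-K1 cells with Gal4–hSF-1 LBD chimera plus Gal4-driven luciferase / Input: 4,000 CHO-K1 cells per well / Incubation: compound exposure 20 h at 37 °C / Signal: luminescence read 15 min after SteadyLite luciferase reagent, after room-temperature equilibration / Read-out: percent activation versus DMSO / Benchmarks: DMSO negative control and −SF1 background wells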
D1 allo mod – D1 CRE-luciferase signal change, two-sided – cell-based, HEK293 D1, dopamine EC30, D1 allosteric modulator project, primary screen. D(1A) dopamine receptor (Homo sapiens), P21728. dopamine EC30 potentiation; actives deviate in either direction. B-score at 10 µM. 58,000 tested, 5.9% active;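 active means luminescence count or its row- and column-corrected plate score outside the 99.7% band of the plate's sample wells, on either side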
Target sequence (P21728 whole entry, looked up): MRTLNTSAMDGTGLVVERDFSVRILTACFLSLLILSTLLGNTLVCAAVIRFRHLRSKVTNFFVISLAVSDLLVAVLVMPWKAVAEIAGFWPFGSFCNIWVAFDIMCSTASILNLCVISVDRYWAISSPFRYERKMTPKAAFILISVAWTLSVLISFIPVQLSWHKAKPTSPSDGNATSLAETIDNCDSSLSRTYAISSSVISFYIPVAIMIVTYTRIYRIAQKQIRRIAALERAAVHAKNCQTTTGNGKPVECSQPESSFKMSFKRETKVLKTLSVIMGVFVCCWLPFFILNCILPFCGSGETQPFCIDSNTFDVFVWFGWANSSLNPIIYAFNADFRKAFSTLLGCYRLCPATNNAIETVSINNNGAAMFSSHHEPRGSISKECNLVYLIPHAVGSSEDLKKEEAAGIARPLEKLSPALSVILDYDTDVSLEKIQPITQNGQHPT
M1 agonist – M1 muscarinic receptor agonists, primary screen, CHO-M1 cells, Fluo-4 calcium, agonist mode; Fluo-4 calcium fluorescence; hits give high values; B-score at 10 µM; 64,000 tested, 3% active; AID 626, 2007;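 active means fluorescence rise, raw or as B-score row- and column-corrected plate score, outside the 99.7% band of its plate's samples, either direction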
Htt clearance – clearance of mutant huntingtin inclusions, primary screen, imaging, HeLa Exon1htt(103Q)mCFP, confocal imaging. AID 853, 2007. 47,000 tested, 0.42% active. inhibition, % at 1.5 µM. aggregate imaging; zero = plate's median compound well;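 active means inhibition of aggregate fluorescence above about 70%, also judged a hit by eye on the cell image, limit read from the data, passing the limit was not always enough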;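 further: cells exposed to compound for three days before fixation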
M1 antag conf – rat M1 muscarinic receptor antagonists, confirmation, CHO cells, Fluo-4 calcium, duplicate; shares compounds with M1 antagonist; ACh EC80 antagonism; hits give low values; calcium response (max-min fluorescence) at 10 µM; 1,700 tested, 43% active;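 active means calcium response below the same-plate mean of wells given acetylcholine alone at its 80%-effect dose, minus 3 SD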
mGluR4 antag – human mGluR4 response to M1 antagonist hits, M1 allosteric modulator project, cell-based, antagonist mode, secondary assay 1 | shares compounds with M1 antagonist | CHO-mGluR4 calcium flux, Fluo-4 fluorescence, glutamate EC80; hits give low values | fluorescence response (max-min) at 10 µM | 1,700 tested, 0.9% active;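 active means fluorescence response below the plate's average for near-maximal glutamate wells, less 3 SD of those wells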;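 further: raw unnormalized fluorescence span taken in the window right after glutamate addition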
Each line names hits and unclear results; the compound was inactive in the other large screens (follow-up assays come after a bar, where shown).

CCSc1ccccc1C(=O)NCc1ccc2c(c1)OCO2	none (no result: D1 allo mod)
COc1ccc(C2C3C(=O)N(Cc4ccccc4)C(=O)C3ON2c2ccccc2)c(OC)c1OC (stereo unspecified)	M1 antagonist -2.9 (no result: Htt clearance) | M1 antag conf inactive | mGluR4 antag inactive
Cc1nnc(SCc2ccc(Cl)cc2)n1CC1CCCO1 (stereo unspecified)	none (no result: Htt clearance)
O=C(c1nc2nc(-c3cccs3)cc(C(F)(F)F)n2n1)N1CCN(Cc2ccccc2)CC1	none (no result: M1 antagonist, RORa activator, SF1 activator, D1 allo mod, M1 agonist)
c1coc(C2Nc3cccc4cccc(c34)N2)c1	M1 antagonist -2.17 | M1 antag conf inactive | mGluR4 antag inactive
Cc1cc(N2CCC(N(C)C3CCCC3)CC2)nc2cc(O)ccc12	M1 antagonist -0.69 (no result: D1 allo mod, Htt clearance) | M1 antag conf 579 | mGluR4 antag inactive
c1ccc(CCN2CCN(c3ncnc4c3cnn4-c3ccccc3)CC2)cc1	none
c1ccc(CNc2ccc3c(c2)ncn3C2CCCCC2)nc1	M1 antagonist -4.92 | M1 antag conf inactive | mGluR4 antag inactive
O=C(NCCN1CCOCC1)C1CCC(=O)N1C1CCCCC1 (stereo unspecified)	M1 antagonist -1.44 (no result: Htt clearance) | M1 antag conf inactive | mGluR4 antag inactive
CC(C)(C)NC(=O)C1CCCN(S(=O)(=O)c2cccc3cccnc23)C1 (stereo unspecified)	none (no result: Htt clearance)
Clc1ccc(OCc2nnc(SCCN3CCCCC3)n2Cc2ccco2)cc1	M1 antagonist -12.8 (no result: Htt clearance) | M1 antag conf 20.7 | mGluR4 antag inactive
COC(=O)c1cc(NC(=O)C2COc3ccccc3O2)cc(C(=O)OC)c1 (stereo unspecified)	M1 antagonist -13 | M1 antag conf inactive | mGluR4 antag inactive
Cc1nc(SCC(=O)Nn2c(-c3ccccc3)nc3ccccc3c2=O)n[nH]1	none (no result: Htt clearance)
CN(C)CCNC(=O)COc1cccc(Cl)c1	none (no result: Htt clearance)
CC(=O)N1CCc2cc(Br)cc(S(=O)(=O)NCCCN3CCC(C)CC3)c21	M1 antagonist -3.7 | M1 antag conf inactive | mGluR4 antag inactive
Cc1[nH]nc2c1C1(CCC3(CC1)OCCO3)C(C#N)=C(N)O2	none
Cc1ccc(S(=O)(=O)N2CCN(C3CC(=O)N(Cc4ccccc4)C3=O)CC2)cc1C (stereo unspecified)	none
Brc1cccc(-c2nnc3n2CCCCC3)c1	none (no result: Htt clearance)
CCOC(=O)CC1=CC(C)(CC(=O)OCC)C(C#N)(C#N)C(N)=C1C#N (stereo unspecified)	none (no result: Htt clearance)
CCN1CCN(c2nc3c(c(=O)n(C)c(=O)n3C)n2CCSc2nccc(C)n2)CC1	none
O=C(CSc1nnc(-c2cccs2)n1-c1ccccc1)N1CCc2ccccc21	M1 antagonist -3 | M1 antag conf inactive | mGluR4 antag inactive
Cc1csc2nc(CCNS(=O)(=O)c3ccc4c(c3)OCCO4)cn12	M1 antagonist -2.58 | M1 antag conf inactive | mGluR4 antag inactive
Cc1cc(C(=O)CSc2nnnn2C)c(C)n1-c1ccc2c(c1)OCCO2	M1 antagonist -2.76, SF1 activator 54.0 | M1 antag conf 435 | mGluR4 antag inactive
O=C(NCc1cccs1)c1cc(C2CC2)on1	none (no result: M1 antagonist, RORa activator, SF1 activator, D1 allo mod, M1 agonist)
C=C(C)COc1ccc2c(C)c(CC(=O)OC)c(=O)oc2c1C	M1 antagonist -1.97 (no result: Htt clearance) | M1 antag conf inactive | mGluR4 antag inactive
CC(C)N(CCCNC(=O)C1CCN(S(=O)(=O)N2CCOCC2)CC1)Cc1ccccc1	M1 antagonist -3.75 | M1 antag conf inactive | mGluR4 antag inactive
Cc1ccc(-c2nc(CSCC(=O)N3CCCC3)c(C)o2)cc1	none (no result: Htt clearance)
CN1/C(=C/C2CC(=O)N(c3ccc([N+](=O)[O-])cc3)C2=O)C(C)(C)c2ccccc21 (stereo unspecified)	none (no result: M1 antagonist, RORa activator, SF1 activator, D1 allo mod, M1 agonist)
CCN(CC)C(=O)C1CCCN(c2ncnc3c2cnn3-c2cccc(C)c2)C1 (stereo unspecified)	none (no result: Htt clearance)
CC(C)C(c1nnnn1C1CCCC1)N1CCN(C(=O)c2ccco2)CC1 (stereo unspecified)	none
CCCc1[nH]nc2c1C(c1ccccc1OC)C(C#N)=C(N)O2 (stereo unspecified)	none
Cc1c(O)c(CN2CCCC(C)C2)cc2c3c(c(=O)oc12)CCC3 (stereo unspecified)	none (no result: Htt clearance)
Cc1ccc(S(=O)(=O)Cn2nnnc2C(C(C)C)N2CCSCC2)cc1 (stereo unspecified)	M1 antagonist -2.3 | M1 antag conf inactive | mGluR4 antag inactive
COc1ccc(C(C(=O)OCCN(C)C)c2ccccc2)cc1 (stereo unspecified)	M1 antagonist -5.8 | M1 antag conf 232 | mGluR4 antag inactive
CCOC(=O)Nc1ccc2c(c1)N(C(=O)CCN(C)C)c1ccccc1S2	M1 antagonist -10.3 (no result: Htt clearance) | M1 antag conf 21.9 | mGluR4 antag inactive
COC(=O)C(C(=O)N1CCN(C)CC1)C1CCCCCC1 (stereo unspecified)	M1 antagonist -3.27 | M1 antag conf inactive | mGluR4 antag inactive
Cc1nc2ccccc2n1CC(O)Cn1c(C(F)(F)F)nc2ccccc21 (stereo unspecified)	none (no result: Htt clearance)
CCN(CCNC(=O)C1CCN(c2nnc(-n3cccc3)s2)CC1)c1ccccc1	M1 antagonist -0.83 (no result: Htt clearance) | M1 antag conf inactive | mGluR4 antag inactive
CC(C)(C)c1cc(CN2CCN(CCO)CC2)cc(C(C)(C)C)c1O	none
COc1ccccc1N1CCN(C(=O)c2sc3nc(-c4ccccc4)cn3c2C)CC1	M1 antagonist -3.5 (no result: Htt clearance) | M1 antag conf inactive | mGluR4 antag inactive
CCOc1ccc(OCCCCN2CCCC2)cc1	none (no result: M1 antagonist, RORa activator, SF1 activator, D1 allo mod, M1 agonist)
Nc1c(S(=O)(=O)c2cccs2)c2nc3ccccc3nc2n1/N=C/c1cccc(O)c1	M1 antagonist -14.5 (no result: Htt clearance) | M1 antag conf inactive | mGluR4 antag inactive
COc1ccc(/C=N/n2c(SC)nnc2-c2ccccc2)c(OC)c1OC	none (no result: Htt clearance)
CN(C)CCSc1nc(N)c2c3c(sc2n1)CN(C)CC3	M1 antagonist -6.2 (no result: Htt clearance) | M1 antag conf 545 | mGluR4 antag inactive
CCCCCN=Cc1c(C)[nH]n(-c2nc3ccccc3s2)c1=O	none (no result: Htt clearance)
CCN1CCCC1CNC(=O)c1cc2c(-c3ccc(Cl)cc3)nn(C)c2s1 (stereo unspecified)	M1 antagonist -4.04 (no result: Htt clearance) | M1 antag conf inactive | mGluR4 antag inactive
O=C(COc1ccc(-n2cnnn2)cc1)NCCc1ccc(F)cc1	none (no result: Htt clearance)
Cc1cc(C)nc(SCc2nnc(SCc3ccccc3Cl)o2)n1	M1 antagonist -4.5 | M1 antag conf inactive | mGluR4 antag inactive
COC(=O)c1c(NS(=O)(=O)c2ccc(C)cc2)sc2c1CCC(C)C2 (stereo unspecified)	none (no result: M1 antagonist, RORa activator, SF1 activator, D1 allo mod, M1 agonist)
CCc1ccc(Nc2nnc(SCc3cc(=O)n4ccsc4n3)s2)cc1	none (no result: M1 antagonist, RORa activator, SF1 activator, D1 allo mod, M1 agonist)
O=C1CC(SCCO)C(=O)N1c1ccc(Oc2ccccc2)cc1 (stereo unspecified)	M1 antagonist -2.75 | M1 antag conf inactive | mGluR4 antag inactive
Cn1c(NC(=O)C(C)(C)Oc2ccc(Cl)cc2)cc(=O)n(C)c1=O	none (no result: Htt clearance)
COCCCNC(=O)c1ccc(CS(=O)(=O)c2ccc(OC)cc2)o1	none (no result: Htt clearance)
